One assay has as its system HeLa cells. Kind of assay: Cytotoxicity. In kind it is cell-based.
Another assay concerns NCI-60 cell panel. Description: NCI-60 cell panel, Sulforhodamine B assay. The assay is classed as cell-based. The following applies: NCI-60 panel. The gist of the method:
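NCI-60 panel screen. Viability read by Sulforhodamine B staining of total protein, a measure of cell number rather than metabolic activity. Values are GI50, defined from the change in cell counts relative to the starting number of cells. Some panel lines were not tested.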
(In general: Sulforhodamine B stains cellular protein and so reports cell mass.)

The next assay relates to MA9.3 AML cell line. Description: Cytotoxicity in MA9.3 AML cells. In kind it is cell-based, human. The settings on record: for therapeutic index: between MA9.3 AML cell line and non-cancerous human CD34+ blood stem/progenitor cells.
Assay [1] has as its system human CD34+ blood stem/progenitor cells. Description: Cytotoxicity in normal CD34+ blood stem/progenitor cells. The assay is classed as cell-based.

Nine molecules from PMC3677216 (Bioorganic & medicinal chemistry letters, 2013) can be followed below.

Broadly, the IC50 is the concentration at which inhibition is half-maximal.

With `CC(C)N(CCOc1ccc(O)cc1)c1ccccc1` [Compound 4], in the assay with HeLa cells, the “decrease in potency relative to compound 2” value is 3 fold.
As for `Oc1ccc(OCCN(CCOc2ccc(O)cc2)c2ccccc2)cc1` [Compound 5], the “potency relative to compound 3” value in the assay with HeLa cells is given as “potency doubled”. For the same molecule, the “range of distribution of GI50 values” in the assay on NCI-60 cell panel turned out to be 55 fold.
In the case of `CN(CCCOc1ccc(O)cc1)c1ccccc1` [Compound 7], the “range of distribution of GI50 values” in the assay with NCI-60 cell panel is 53 fold.
For the molecule `CN(C(=O)COc1ccc(O)cc1)c1ccccc1` [Compound 11], the “potency / anticancer cell activity (in words)” value in the assay on HeLa cells is recorded as “anticancer cell activity was eliminated”.
Consider `CCOc1ccc(O)cc1` [Compound 12], for which the “potency / anticancer cell activity (in words)” value in the assay on HeLa cells was “no potency”.
With `CN(CCCOc1ccccc1)c1ccccc1` [Compound 13], the “potency / anticancer cell activity (in words)” value with HeLa cells is “complete loss of potency”.
For the molecule `CN(CCCBr)c1ccccc1` [Compound 14], the “potency / anticancer cell activity (in words)” value in the assay with HeLa cells is “loss of potency”.
On to `N.N.[Cl][Pt][Cl]` [cisplatin], for which the IC50 with MA9.3 AML cell line (MA9.3 AML cells) is 14 ± 0.7 µM; in assay [1], 15 ± 2 µM. In addition, in the assay on MA9.3 AML cell line, the therapeutic index is 1.0 ± 0.2.
In the assay on MA9.3 AML cell line, `COc1cccc2c1C(=O)c1c(O)c3c(c(O)c1C2=O)C[C@@](O)(C(=O)CO)C[C@@H]3O[C@H]1C[C@H](N)[C@H](O)[C@H](C)O1` [doxorubicin] showed a therapeutic index of 0.9 ± 0.2.
